Laboratory results taken from ChEMBL document CHEMBL1156459, “Discovery of a small molecule antagonist of the parathyroid hormone receptor by using an N-terminal parathyroid hormone peptide probe” (Proc Natl Acad Sci U S A, 2007).
Activity calls are given as the source filed them. No cut-off for these calls is given here. Square brackets hold non-standard residues; d marks the D form. Peptide text beside a SMILES is read from it. * marks the point of attachment. X1 = O=C(c1ccccc1-c1c2ccc(=O)cc-2oc2cc(O)ccc12)*; hArg = N=C(N)NCCCC[C@H](N)C(=O)O; Nle = CCCC[C@H](N)C(=O)O; Aib = CC(C)(N)C(=O)O

Tests used:
[1] = molecular target: T1, Parathyroid hormone/parathyroid hormone-related peptide receptor (Homo sapiens, UniProt Q03431); experiment: Displacement of [125I]DPC-AJ1951 from PTH/PTH-related peptide receptor expressed in HKRK-B28 cells; format: cell-based
T1 sequence (Q03431 whole entry): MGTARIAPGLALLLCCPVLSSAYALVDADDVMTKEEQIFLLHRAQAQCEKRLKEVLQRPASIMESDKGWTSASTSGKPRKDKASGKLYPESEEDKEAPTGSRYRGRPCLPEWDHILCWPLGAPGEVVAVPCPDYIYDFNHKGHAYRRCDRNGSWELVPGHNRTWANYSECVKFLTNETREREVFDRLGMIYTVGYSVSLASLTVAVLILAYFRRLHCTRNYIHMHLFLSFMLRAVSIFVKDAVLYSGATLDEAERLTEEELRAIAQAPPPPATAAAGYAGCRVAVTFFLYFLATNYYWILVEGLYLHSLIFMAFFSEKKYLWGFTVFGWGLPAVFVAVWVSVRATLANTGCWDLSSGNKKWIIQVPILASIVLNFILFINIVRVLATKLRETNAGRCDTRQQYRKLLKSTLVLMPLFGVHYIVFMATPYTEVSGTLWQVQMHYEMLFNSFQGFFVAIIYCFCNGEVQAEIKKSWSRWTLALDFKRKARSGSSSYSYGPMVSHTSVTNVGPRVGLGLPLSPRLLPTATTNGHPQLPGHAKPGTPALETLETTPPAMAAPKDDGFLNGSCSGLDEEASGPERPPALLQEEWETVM
Summary of the method: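 Whole HKRK-B28 cells plated at 30,000/well and incubated overnight at 37°C, 5% CO2. Incubated 3 h at room temperature, washed three times, bound radioactivity counted by scintillation.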

[2] = molecular target: T1, Parathyroid hormone/parathyroid hormone-related peptide receptor; experiment: Activity at human PTH/PTH-related peptide receptor expressed in SAOS2 cells assessed as cAMP formation; format: functional, cell-based, SAOS-2
Summary of the method: (§1)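 Nonconfluent cells grown at 37°C in DMEM with 10% FBS, refed 12–24 h before assay. Rinsed with warm PBS, detached with prewarmed EDTA (37°C, 5–10 min), spun at 300 × g for 5 min. Resuspended in HBSS/5 mM Hepes/0.1% BSA/0.5 mM IBMX, pH 7.4. cAMP read by AlphaScreen.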

[3] = molecular target: T1, Parathyroid hormone/parathyroid hormone-related peptide receptor; experiment: Activity at human PTH/PTH-related peptide receptor expressed in HEK293 cells assessed as induction of luciferase activity by CRE-luciferase reporter assay; format: functional, cell-based
[4] = molecular target: T2, Parathyroid hormone/parathyroid hormone-related peptide receptor (Rattus norvegicus, UniProt P25961); experiment: Activity at rat PTH/PTH-related peptide receptor expressed in rat UMR106 cells assessed as cAMP formation; format: functional, cell-based; summary of the method: as §1
T2 sequence (P25961 whole entry): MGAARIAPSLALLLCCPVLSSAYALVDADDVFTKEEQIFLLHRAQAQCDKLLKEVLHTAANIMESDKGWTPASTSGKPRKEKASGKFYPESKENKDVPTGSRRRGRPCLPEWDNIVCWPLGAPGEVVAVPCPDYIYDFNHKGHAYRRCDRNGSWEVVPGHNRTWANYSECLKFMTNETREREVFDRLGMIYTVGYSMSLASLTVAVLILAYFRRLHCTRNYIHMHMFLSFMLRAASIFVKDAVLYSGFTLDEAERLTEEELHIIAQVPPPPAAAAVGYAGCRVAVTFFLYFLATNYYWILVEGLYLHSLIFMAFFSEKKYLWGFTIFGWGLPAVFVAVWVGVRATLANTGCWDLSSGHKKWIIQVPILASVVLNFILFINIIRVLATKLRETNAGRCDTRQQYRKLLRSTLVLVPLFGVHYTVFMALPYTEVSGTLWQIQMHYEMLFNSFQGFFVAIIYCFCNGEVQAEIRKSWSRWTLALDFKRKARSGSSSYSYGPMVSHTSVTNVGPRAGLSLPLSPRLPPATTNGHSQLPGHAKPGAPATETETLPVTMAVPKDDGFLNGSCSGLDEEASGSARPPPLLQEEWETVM

Mus musculus = organism: Mus musculus; experiment: Inhibition of bone mineralization in embryonic mouse metatarsal; format: functional

IC50 [1] [nM] | EC50 [2] [nM] | EC50 [3] [nM] | EC50 [4] [nM] | SMILES | Activity (Mus musculus)
98.2 | 20 | 1.1 |  | CCCC[C@H](NC(=O)[C@H](CC(C)C)NC(=O)[C@H](CCC(N)=O)NC(=O)[C@@H](NC(=O)[C@H](CCC(=O)O)NC(=O)C(C)(C)NC(=O)[C@@H](NC(=O)C(C)(C)N)C(C)C)[C@@H](C)CC)C(=O)N[C@@H](Cc1cnc[nH]1)C(=O)N[C@@H](CCC(N)=O)C(=O)N[C@@H](CCCN=C(N)N)C(=O)N[C@@H](C)C(=O)N[C@@H](CCCCN)C(=O)N[C@@H](Cc1ccc(O)cc1)C(=O)N[C@@H](CCCCNC(=O)c1ccccc1-c1c2ccc(=O)cc-2oc2cc(O)ccc12)C(N)=O (H-[Aib]V[Aib]EIQL[Nle]HQRAKYK(X1)-NH2) | 
2190 | 1460 | 26 | 129 | CCCC[C@H](NC(=O)[C@H](CC(C)C)NC(=O)[C@H](CCC(N)=O)NC(=O)[C@@H](NC(=O)[C@H](CCC(=O)O)NC(=O)[C@H](C)NC(=O)[C@@H](NC(=O)[C@H](C)N)C(C)C)[C@@H](C)CC)C(=O)N[C@@H](Cc1cnc[nH]1)C(=O)N[C@@H](CCC(N)=O)C(=O)N[C@@H](CCCCNC(=N)N)C(=O)N[C@@H](C)C(=O)N[C@@H](CCCCN)C(=O)N[C@@H](Cc1c[nH]c2ccccc12)C(=O)N[C@@H](Cc1ccc(O)cc1)C(N)=O (H-AVAEIQL[Nle]HQ[hArg]AKWY-NH2) | 
 |  |  |  | CC[C@H](C)[C@H](NC(=O)[C@H](CCC(=O)O)NC(=O)C(C)(C)NC(=O)[C@@H](NC(=O)C(C)(C)N)C(C)C)C(=O)N[C@@H](CCC(N)=O)C(=O)N[C@@H](CC(C)C)C(=O)N[C@@H](CCSC)C(=O)N[C@@H](Cc1cnc[nH]1)C(=O)N[C@@H](CCC(N)=O)C(=O)N[C@@H](CCCCNC(=N)N)C(=O)N[C@@H](C)C(=O)N[C@@H](CCCCN)C(=O)N[C@@H](Cc1c[nH]c2ccccc12)C(=O)O (H-[Aib]V[Aib]EIQLMHQ[hArg]AKW-OH) | Active
10100 | 1000 | 53 | 251 | CC[C@H](C)[C@H](NC(=O)[C@H](CCC(=O)O)NC(=O)[C@H](C)NC(=O)[C@@H](NC(=O)[C@H](C)N)C(C)C)C(=O)N[C@@H](CCC(N)=O)C(=O)N[C@@H](CC(C)C)C(=O)N[C@@H](CCSC)C(=O)N[C@@H](Cc1cnc[nH]1)C(=O)N[C@@H](CCC(N)=O)C(=O)N[C@@H](CCCCNC(=N)N)C(=O)N[C@@H](C)C(=O)N[C@@H](CCCCN)C(=O)N[C@@H](Cc1c[nH]c2ccccc12)C(=O)N[C@@H](CCCCNC(=O)c1ccccc1-c1c2ccc(=O)cc-2oc2cc(O)ccc12)C(N)=O (H-AVAEIQLMHQ[hArg]AKWK(X1)-NH2) | 
10500 | 800 | 32 | 155 | CC[C@H](C)[C@H](NC(=O)[C@H](CCC(=O)O)NC(=O)[C@H](C)NC(=O)[C@@H](NC(=O)[C@H](C)N)C(C)C)C(=O)N[C@@H](CCC(N)=O)C(=O)N[C@@H](CC(C)C)C(=O)N[C@@H](CCSC)C(=O)N[C@@H](Cc1cnc[nH]1)C(=O)N[C@@H](CCC(N)=O)C(=O)N[C@@H](CCCCN=C(N)N)C(=O)N[C@@H](C)C(=O)N[C@@H](CCCCN)C(=O)N[C@@H](Cc1c[nH]c2ccccc12)C(N)=O (H-AVAEIQLMHQ[hArg]AKW-NH2) | 
